Assay outcomes as filed in PubChem.
DENV2 CPE rescue – DENV2-induced cell death inhibition; CPE inhibition, % at 9.99 µM; 350,000 compounds, 1.7% hits; DENV2-infected cells, cytopathic effect rescue, plate reader; in the data active = CPE inhibition above about 20%, passing the limit was not always enough; inconclusive = no clear call, values can overlap the other calls; tested in BHK-21 cells
PglD inh – blocks C. jejuni PglD acetyltransferase activity; purified PglD enzyme, DTNB colorimetric CoA detection; inhibition, % at 12.5 µM; 360,000 compounds, 0.098% hits; AID 602405; in the data active = inhibition above about 16%, passing the limit was not always enough; inconclusive = no clear call, values can overlap the other calls
PGC1a acetyl inh – modulators of PGC1a acetylation; U2OS PGC1a acetylation, AlphaScreen anti-acetyl-lysine; with virally co-expressed GCN5 acetyltransferase; inhibition, % at 15.6 µM; 350,000 compounds, 0.17% hits; AID 651687;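 active = every replicate shows inhibition of at least 40%; inconclusive = mean inhibition at least 40% but some replicate below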
Ecoli rRNA inh – selective bacterial rRNA inhibition in E. coli; E. coli WT GFP vs humanized-ribosome RFP mutants, fluorescence, 24 h; stronger effect = lower value; DMSO median 0, no signal -100; GFP signal change (wild-type ribosome), % (test concentration not listed); 350,000 compounds, 1.6% hits;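 active = significant combined selectivity score with lowered wild-type GFP, culture density cut under 30%, mutant RFP and density less affected; inactive = any of these conditions unmet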
FN deposition inh – fibronectin deposition inhibition. AH1F fibroblasts, Alexa488-fibronectin deposition fluorescence, overnight. 350,000 compounds, 0.086% hits. inhibition, % at 12.6 µM;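 active = mean inhibition across replicates of 30% or more, regardless of how many single replicates reach that level; inconclusive = mean under 30% yet at least half of replicates reach 30%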
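Material: AH1F fibroblast monolayer depositing Alexa488-labelled fibronectin into matrix / Amount: 10000 AH1F cells per well / Signal: fluorescence 485/525 nm / Medium: DMEM, 2% serum / Compound: single dose, pinned / Incubation: 1 h cell adhesion before compound, then overnight fibronectin incubation / Reagent: Alexa488-FN, 24 nM final / Read-out: inhibition of fibronectin deposition signal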
HIV Env fusion – inhibitors of HIV Env-mediated cell fusion | AID 651610 | 360,000 compounds, 1.1% hits | inhibition, % at 12.3 µM | HeLa-JRFL Env/CEM21 cell fusion, luciferase;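 active = mean replicate inhibition score of at least 50 and every replicate individually at or above 50; inconclusive = only one of the two criteria met; inactive = mean below 50 and not all replicates reaching 50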
AID977621 – wild-type E. coli growth inhibition versus H69 humanized strain – H69 mutant RFP, wild-type GFP, cherry-pick, dose response. shares compounds with Ecoli rRNA inh. fluorescence, 24 h. activity change, negative = inhibition at 50 µM. 1,900 tested, under 10 active;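 active = Wild-type ribosome reporter drop at least double the humanized mutant ribosome reporter drop, growth loss under a set limit; inconclusive = no clear call, values can overlap the other calls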;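 also: wild-type GFP and H69 mutant RFP strains grown together 50/50 in each well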
AID977628 – E. coli growth inhibition, wild-type GFP versus h24 humanized RFP strain, dose response, h24 mutant RFP vs wild-type GFP, cherry-pick; shares compounds with Ecoli rRNA inh; E. coli WT GFP strain growth, fluorescence, 24 h; activity change, negative = inhibition at 50 µM; 1,900 tested, under 10 active;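 active = compound lowering the normal-ribosome reporter at least twice as much as the humanized-ribosome reporter, growth loss under a set limit; inconclusive = no clear call, values can overlap the other calls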;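 also: wild-type GFP and h24 humanized RFP strains co-cultured 1 to 1 per well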
Numbers stand for hits; ! = repeats disagree. Only some compounds are listed: those with a hit (about 3.5% of all), similar ones and a draw of the others.

What do the screens show for `COc1cccc(NC(=O)C(c2ccccc2)N2CCN(c3ccccn3)CC2)c1` (centres undefined)?
Ecoli rRNA inh: -19; FN deposition inh: inactive; HIV Env fusion: inactive; AID977621: inactive; AID977628: inactive

How did O=C(O)c1ccc(Sc2ccccn2)c([N+](=O)[O-])c1 do in these assays?
DENV2 CPE rescue: inactive; PglD inh: inactive; PGC1a acetyl inh: inactive; Ecoli rRNA inh: inactive; FN deposition inh: inactive; HIV Env fusion: inactive

What do the screens show for `CC(C)CN(C(=O)c1ccco1)c1nc2ccccc2s1`?
DENV2 CPE rescue: inactive; Ecoli rRNA inh: -19.3; FN deposition inh: inactive; HIV Env fusion: inactive; AID977628: inconclusive

What do the screens show for `O=C(CSCc1cnn(-c2ccccc2)c1-n1cccc1)NCc1cccnc1`?
PglD inh: inactive; PGC1a acetyl inh: inactive; Ecoli rRNA inh: -25.1; FN deposition inh: inactive; HIV Env fusion: inactive; AID977621: inactive; AID977628: inactive

What do the screens show for `CCOc1ccccc1N1CCN(Cc2cn[nH]c2-c2ccc(F)cc2)CC1`?
DENV2 CPE rescue: inactive; PGC1a acetyl inh: inactive; Ecoli rRNA inh: -19.3; FN deposition inh: inactive; HIV Env fusion: inactive; AID977621: inactive

How did O=C(C[C@H]1C[C@H]2c3cc(NC(=O)NC4CCCC4)ccc3O[C@H]2[C@@H](CO)O1)NCc1ccncc1 do in these assays?
DENV2 CPE rescue: inactive; PglD inh: inactive; PGC1a acetyl inh: inactive; Ecoli rRNA inh: inactive; FN deposition inh: inactive; HIV Env fusion: inactive

Results for O=C(O)c1ccccc1NC(=O)C(c1ccccc1)c1ccccc1 ?
DENV2 CPE rescue: inactive; PglD inh: inactive; PGC1a acetyl inh: inactive; Ecoli rRNA inh: -30; FN deposition inh: inactive; HIV Env fusion: inactive; AID977621: inactive; AID977628: inactive

What do the screens show for `CN1CCN(C(=O)C[C@H]2CC[C@H]3[C@@H](COC[C@H](O)CN3C(=O)Nc3ccc(Cl)cc3)O2)CC1`?
DENV2 CPE rescue: inactive; PglD inh: inactive; PGC1a acetyl inh: inactive; Ecoli rRNA inh: -25.0; FN deposition inh: inactive; AID977628: inconclusive

Results for COc1ccc(-n2ccnc2SCC(=O)NCc2ccccc2)c(OC)c1 ?
DENV2 CPE rescue: inactive; PglD inh: inactive; PGC1a acetyl inh: inactive; Ecoli rRNA inh: -25; FN deposition inh: inactive; HIV Env fusion: inactive; AID977621: inactive

How did NS(=O)(=O)c1ccc(NC(=O)c2cc(Cl)sc2Cl)cc1 do in these assays?
DENV2 CPE rescue: inactive; PglD inh: inactive; PGC1a acetyl inh: inactive; Ecoli rRNA inh: -25.0; FN deposition inh: inactive; HIV Env fusion: inactive; AID977621: inactive; AID977628: inactive

Results for CC1(C(=O)NS(=O)(=O)c2cccc(Cl)c2)CCN1C(=O)C1(c2ccc(Cl)cc2)CCC1 (centres undefined) ?
DENV2 CPE rescue: inactive; PglD inh: inactive; PGC1a acetyl inh: inactive; Ecoli rRNA inh: -15.8; FN deposition inh: inactive; HIV Env fusion: inactive; AID977621: inactive

Results for COCCNC(=O)C[C@H]1C=C[C@@H](NC(=O)NC2CCCCC2)[C@H](CO)O1 ?
DENV2 CPE rescue: inactive; PglD inh: inactive; PGC1a acetyl inh: inactive; Ecoli rRNA inh: inactive; HIV Env fusion: inactive

Results for COc1ccc(S(=O)(=O)N(C)C[C@@H]2OCCCC[C@H](C)Oc3ccc(NC(=O)NC4CCCCC4)cc3C(=O)N([C@H](C)CO)C[C@@H]2C)cc1 ?
DENV2 CPE rescue: inactive; PglD inh: inactive; PGC1a acetyl inh: inactive; Ecoli rRNA inh: inactive; FN deposition inh: inactive; HIV Env fusion: inactive

How did CCOC(=O)C1=NN(c2ccc([N+](=O)[O-])cc2)CC1C(=O)OC (centres undefined) do in these assays?
FN deposition inh: inactive; HIV Env fusion: inactive

How did CC(C)CC#Cc1ccc([C@@H]2[C@H]3CN(C(=O)NC(C)C)CC(=O)N3[C@H]2CO)cc1 do in these assays?
Ecoli rRNA inh: inactive

Results for CC1CC(C)CN(C(=O)C2CC(=O)N(c3ccc4c(c3)OCCO4)C2)C1 (centres undefined) ?
DENV2 CPE rescue: inactive; PglD inh: inactive; PGC1a acetyl inh: inactive; Ecoli rRNA inh: inactive; FN deposition inh: inactive; HIV Env fusion: inactive

What do the screens show for `COc1cccc(NC(=O)COC(=O)Cc2ccc(Br)cc2)c1`?
DENV2 CPE rescue: inactive; Ecoli rRNA inh: -15; FN deposition inh: inactive; HIV Env fusion: inactive; AID977621: inconclusive; AID977628: inactive

Results for COC(=O)c1ccc(CSc2nc(-c3ccccc3)cs2)o1 ?
PglD inh: inactive; PGC1a acetyl inh: inactive; Ecoli rRNA inh: -23; AID977621: inactive

What do the screens show for `Cc1ccccc1CN(C)C[C@H]1OCc2cnnn2CCCC(=O)N([C@@H](C)CO)C[C@H]1C`?
DENV2 CPE rescue: inactive; PglD inh: inactive; PGC1a acetyl inh: inactive; Ecoli rRNA inh: inactive; FN deposition inh: inactive; HIV Env fusion: inactive

What do the screens show for `COc1ccc(NC(=O)N(C)C[C@@H]2Oc3ccc(NC(=O)NC(C)C)cc3CC(=O)N([C@H](C)CO)C[C@H]2C)cc1`?
DENV2 CPE rescue: inactive; PglD inh: inactive; PGC1a acetyl inh: inactive; Ecoli rRNA inh: inactive; FN deposition inh: inactive; HIV Env fusion: inactive

What do the screens show for `O=C(CN1CCN(S(=O)(=O)c2ccc(Cl)cc2)CC1)Nc1ccc2c(c1)CCC2`?
PglD inh: inactive; Ecoli rRNA inh: -21.1; FN deposition inh: inactive; AID977621: inactive; AID977628: inconclusive

How did C[C@H]1CN([C@@H](C)CO)C(=O)CCCn2nncc2CO[C@@H]1CN(C)Cc1ccccc1C(F)(F)F do in these assays?
DENV2 CPE rescue: inactive; PglD inh: inactive; PGC1a acetyl inh: inactive; Ecoli rRNA inh: -18.5!; FN deposition inh: inactive; HIV Env fusion: inactive; AID977621: inactive; AID977628: inconclusive

How did C[C@H]1CCCCO[C@@H](CN(C)Cc2ccc3c(c2)OCO3)[C@@H](C)CN([C@@H](C)CO)C(=O)c2cc(N(C)C)ccc2O1 do in these assays?
DENV2 CPE rescue: inactive; PglD inh: inactive; PGC1a acetyl inh: inactive; Ecoli rRNA inh: inactive; HIV Env fusion: inactive

What do the screens show for `C[C@@H]1CCCCO[C@@H](CN(C)Cc2ccccc2)[C@@H](C)CN([C@@H](C)CO)C(=O)c2cc(NC(=O)c3ccncc3)ccc2O1`?
DENV2 CPE rescue: inactive; PglD inh: inactive; PGC1a acetyl inh: inactive; Ecoli rRNA inh: inactive; FN deposition inh: inactive; HIV Env fusion: inactive

Results for COCCn1c(SCc2nc3ccccc3s2)nc2ccccc21 ?
DENV2 CPE rescue: inactive; PglD inh: inactive; PGC1a acetyl inh: inactive; Ecoli rRNA inh: -19; AID977621: inactive

How did COc1cc[n+]([O-])cc1[N+](=O)[O-] do in these assays?
DENV2 CPE rescue: inactive; PglD inh: inactive; PGC1a acetyl inh: inactive; Ecoli rRNA inh: 1.2; FN deposition inh: inactive; HIV Env fusion: inactive; AID977621: inactive; AID977628: inactive

Results for Cc1noc(C)c1NC(=O)Nc1ccc2c(c1)C(=O)N([C@H](C)CO)C[C@@H](C)[C@H](CN(C)C(=O)Nc1ccc3c(c1)OCO3)OCCCC[C@@H](C)O2 ?
DENV2 CPE rescue: inactive; PglD inh: inactive; PGC1a acetyl inh: inactive; Ecoli rRNA inh: inactive; FN deposition inh: inactive; HIV Env fusion: inactive; AID977621: inactive; AID977628: inconclusive
